Experiment [1] is described as follows: Displacement of [3H]-DTG from human sigma 2 receptor in human Jurkat cell membranes incubated for 1 hr by liquid scintillation counting. An outline of the steps:
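Competition binding on Jurkat cell membranes (10–20 µg protein per tube) with 25 nM [3H]-DTG, plus (+)-pentazocine to saturate sigma-1 sites, across a range of test concentrations. Incubation was 1 h at room temperature in 5 mM Tris/HCl, pH 7.4. Bound ligand was separated by rapid GF/B filtration with ice-cold NaCl washes and counted by liquid scintillation. Nonspecific binding was measured under similar conditions.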
For orientation: Loss of bound radioactivity is the signal in a displacement assay; it reports binding, not function.

Experiment [2] in a line: Selectivity index, ratio of IC50 for human SH-SY5Y cells to Ki for human sigma 1 receptor in human Jurkat cell membranes.
Experiment [3] deals with Sigma non-opioid intracellular receptor 1 (Homo sapiens, UniProt Q99720). In words: Displacement of [3H](+)-pentazocine from human sigma 1 receptor in human Jurkat cell membranes incubated for 2 hrs by liquid scintillation counting.
Chain of Sigma non-opioid intracellular receptor 1 (Q99720 whole entry): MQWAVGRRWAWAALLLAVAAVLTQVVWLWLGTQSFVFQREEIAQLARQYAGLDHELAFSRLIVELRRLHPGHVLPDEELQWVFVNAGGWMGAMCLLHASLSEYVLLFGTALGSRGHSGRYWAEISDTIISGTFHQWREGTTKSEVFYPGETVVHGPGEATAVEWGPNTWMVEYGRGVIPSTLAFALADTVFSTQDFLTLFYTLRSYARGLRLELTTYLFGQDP
For experiment [4], the system named is Jurkat. Briefly: Selectivity index, ratio of Ki for human sigma 2 receptor in human Jurkat cell membranes to Ki for human sigma 1 receptor in human Jurkat cell membranes. The experiment is classed as cell-based. An outline of the steps:
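The ratio divides sigma-2 Ki by sigma-1 Ki, both measured on Jurkat membranes. Sigma-2 used 25 nM [3H]-DTG with (+)-pentazocine masking, 1 h at room temperature. Sigma-1 used 15 nM [3H](+)-pentazocine, 2 h at 37 °C. Both assays ran in 5 mM Tris/HCl, pH 7.4, with filtration and scintillation read-out.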

A short description of experiment [5]: Cytotoxicity against human SH-SY5Y cells after 72 hrs by MTT assay. The experiment is classed as cell-based. An outline of the steps: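 SH-SY5Y neuroblastoma cells were grown in DMEM with 2 mM L-glutamine, streptomycin, 100 IU/mL penicillin, 1 mM non-essential amino acids and 10% heat-inactivated FBS at 37 °C under 5% CO2. Cells were seeded at 2000 per well and serum-starved 24 h, then exposed to a concentration series in <0.1% DMSO. Viability was read by colorimetric MTT. IC50 is the mean of 2–3 independent experiments.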
A general note: Tetrazolium dyes change colour on reduction, which living cells bring about.

Experiment [6] in a line: Displacement of [3H]-DTG from rat cerebral cortex membrane sigma 2 receptor incubated for 1 hr by liquid scintillation counting. The experiment is classed as tissue-based.
In experiment [7] the test system is Jurkat. In words: Selectivity index, ratio of Ki for sigma 2 receptor in rat cerebral cortex membranes to Ki for human sigma 1 receptor in human Jurkat cell membranes. The experiment is classed as cell-based.

Broadly, the Ki is the dissociation constant of the complex between target and ligand, obtained from inhibition or displacement. High values mean a looser hold on the target, low ones a stronger hold on the target. As a reminder, the IC50 is the concentration needed to halve the response being measured.

With `O=C(CCCN1CCC(O)(c2ccc(Cl)cc2)CC1)c1ccc(F)cc1` [HALOPERIDOL], affinity in experiment [1] was put at a Ki of 175 nM.

As for `c1ccc2c(c1)CN(CCCN1CCc3c([nH]c4ccccc34)C1)C2`, the “Selectivity Index” value in experiment [2] turned out to be 3112. The Ki in experiment [3] was found to be 8 nM; in experiment [1], 110 nM. The Ratio Ki in the experiment with Jurkat [4] is 14. This compound also registered an IC50 in experiment [5] of 24900 nM.

With `c1ccc(C2c3[nH]c4ccccc4c3CCN2CCCN2Cc3ccccc3C2)cc1` (stereo unspecified), the “Selectivity Index” value in experiment [2] is 2179. Besides, the Ki in experiment [3] was found to be 8.4 nM; in experiment [1] it was 110 nM. Besides, the Ratio Ki with Jurkat [4] was 13. Also, the half-inhibitory concentration (IC50) in experiment [5] was determined as 18300 nM.

With `CN(CCCN1c2ccccc2Sc2ccccc21)Cc1ccccc1`, the “Selectivity Index” value in experiment [2] came out at 611. Also, the Ki in experiment [3] amounted to 28 nM; in experiment [1] it was 280 nM. The Ratio Ki in the experiment with Jurkat [4] came to 10. Moreover, the IC50 in experiment [5] came to 17100 nM.

For the compound `c1ccc(C2c3[nH]c4ccccc4c3CCN2CCCN2CCCC2)cc1` (stereo unspecified), the “Selectivity Index” value in experiment [2] is listed as 1328. Besides, the inhibition constant (Ki) in experiment [3] was determined as 36 nM; in experiment [1], 310 nM. Besides, in the experiment with Jurkat [4], the Ratio Ki came out at 9. The same compound showed a concentration for half-maximal inhibition (IC50) in experiment [5] of 47800 nM.

Consider `c1ccc2c3c([nH]c2c1)CN(CCCN1CCCC1)CC3`, for which the “Selectivity Index” value in experiment [2] is recorded as less than 160. The values for the inhibition constant (Ki) in experiment [3] and in experiment [1] were greater than 200 nM and greater than 400 nM, respectively. The compound also had an IC50 in experiment [5] of 32900 nM.

In the case of `CN(CCCN1CCc2[nH]c3ccccc3c2C1)CCc1ccccc1`, the “Selectivity Index” value in experiment [2] was determined as 3018. Moreover, the values for the inhibitory constant (Ki) in experiment [3] and in experiment [1] were 11 nM and 200 nM, respectively. In the experiment on Jurkat [4], the Ratio Ki stood at 18. The same compound came in with an IC50 in experiment [5] of 33200 nM.

Consider `CN(CCCN1C(=O)[C@H]2Cc3ccccc3CN2C1=O)Cc1ccccc1`, for which the inhibition constant Ki in experiment [6] and in experiment [1] was 764 nM in each case. The compound also showed a half-inhibitory concentration (IC50) in experiment [5] of 19500 nM.

Consider `CN(CCCN1CCc2[nH]c3ccccc3c2C1)Cc1ccccc1`, for which the “Selectivity Index” value in experiment [2] is on record as 939. Moreover, the Ki in experiment [3] is 18 nM; in experiment [1], 130 nM. Also, the Ratio Ki in the experiment with Jurkat [4] came out at 7. Half-maximal inhibition in experiment [5] (IC50) was put at 16900 nM.

Turning to `CN(CCCN1CCc2c([nH]c3ccccc23)C1)Cc1ccccc1`, the “Selectivity Index” value in experiment [2] came to 3177. Also, the Ki was 6.2 nM in experiment [3] and 15 nM in experiment [1]. Besides, the Ratio Ki in the experiment with Jurkat [4] was 2.4. Half-maximal inhibition in experiment [5] (IC50) was put at 19700 nM.

In the case of `CN(CCCN1CCc2oc3ccccc3c2C1)CCc1ccccc1`, the “Selectivity Index” value in experiment [2] is 10160. Moreover, the inhibition constant Ki in experiment [3] was determined as 2.5 nM; in experiment [1], 78 nM. In addition, the Ratio Ki in the experiment on Jurkat [4] was 31. This compound yielded an IC50 in experiment [5] of 25400 nM.

In the case of `c1ccc2c(c1)CN(CCCN1c3ccccc3Oc3ccccc31)C2`, in experiment [2], the “Selectivity Index” value is on record as less than 55. For the same compound, the figures for the inhibition constant Ki in experiment [3] and in experiment [1] were greater than 200 nM and 140 nM, respectively. For the same compound, the Ratio Ki in the experiment on Jurkat [4] was less than 1. In addition, the IC50 in experiment [5] was found to be 11000 nM.

Take `CN(CCCn1c(=O)oc2cc3c(cc21)C(c1ccc(Cl)cc1)CC3=O)Cc1ccccc1` (stereo unspecified): the “Selectivity Index” value in experiment [2] came out at 31. In addition, the Ki in experiment [3] worked out at 160 nM; in experiment [1] it was 50 nM. Moreover, the Ratio Ki in the experiment with Jurkat [4] is 0.3. Half-maximal inhibition in experiment [5] (IC50) required 5000 nM.

With `CN(CCCN1CCc2c([nH]c3ccccc23)C1c1ccccc1)CCc1ccccc1` (stereo unspecified), the “Selectivity Index” value in experiment [2] is recorded as 1073. Also, the Ki worked out at 11 nM in experiment [3] and 93 nM in experiment [1]. Also, in the experiment on Jurkat [4], the Ratio Ki was 8. Besides, in experiment [5], the IC50 turned out to be 11800 nM.

In the case of `CN(CCCN1CCc2oc3ccccc3c2C1)Cc1ccccc1`, in experiment [2], the “Selectivity Index” value worked out at 34450. Also, the inhibition constant Ki is 2 nM in experiment [3] and less than 10 nM in experiment [1]. In addition, in the experiment with Jurkat [4], the Ratio Ki is less than 5. Moreover, the IC50 in experiment [5] is 68900 nM.

Take `CN(CCCN1C(=O)[C@@H]2Cc3ccccc3CN2C1=O)Cc1ccccc1`: the Ki in experiment [6] and in experiment [1] was 496 nM throughout. This compound came in with an IC50 in experiment [5] greater than 100000 nM.

As to `CN(CCCN1c2ccccc2Oc2ccccc21)CCc1ccccc1`, the “Selectivity Index” value in experiment [2] was determined as 2606. Moreover, the inhibitory constant (Ki) in experiment [3] is 18 nM; in experiment [1], 80 nM. The Ratio Ki in the experiment on Jurkat [4] amounted to 4. The compound further showed an IC50 in experiment [5] of 46900 nM.

Take `CN(CCCN1c2ccccc2Sc2ccccc21)CCc1ccccc1`: the “Selectivity Index” value in experiment [2] is 782. Also, the figures for the Ki in experiment [3] and in experiment [1] were 11 nM and 310 nM, respectively. Besides, the Ratio Ki with Jurkat [4] is 28. The IC50 in experiment [5] was found to be 8600 nM.

Take `O=C1C2Cc3ccccc3CN2C(=O)N1CCCN1Cc2ccccc2C1` (stereo unspecified): the results for the Ki in experiment [6], in experiment [3] and in experiment [1] were 416 nM, 5.3 nM and 416 nM, respectively. In addition, the figures for the Ratio Ki in the experiment on Jurkat [7] and with Jurkat [4] were 78 and 103, respectively.

In the case of `c1ccc2c(c1)CN(CCCN1CCc3[nH]c4ccccc4c3C1)C2`, the “Selectivity Index” value in experiment [2] came to 694. The results for the inhibition constant (Ki) in experiment [3] and in experiment [1] were 72 nM and 180 nM, respectively. Also, the Ratio Ki in the experiment with Jurkat [4] was 2.5. Moreover, the half-maximal inhibitory concentration (IC50) in experiment [5] is 50000 nM.

`c1ccc2c(c1)CN(CCCN1c3ccccc3Sc3ccccc31)C2`: the “Selectivity Index” value in experiment [2] was 6942. The inhibition constant (Ki) in experiment [3] was 12 nM; in experiment [1], 94 nM. Also, in the experiment with Jurkat [4], the Ratio Ki came to 8. In experiment [5], this compound gave a half-maximal inhibitory concentration (IC50) of 83300 nM.

As for `CN(CCCN1CCc2c([nH]c3ccccc23)C1)CCc1ccccc1`, the “Selectivity Index” value in experiment [2] is reported as 1611. In addition, the Ki in experiment [3] amounted to 7.2 nM; in experiment [1] it was 91 nM. The Ratio Ki with Jurkat [4] was 13. In experiment [5], this compound returned a half-inhibitory concentration (IC50) of 11600 nM.

As to `c1ccc2c(c1)CN(CCCN1CCc3oc4ccccc4c3C1)C2`, the “Selectivity Index” value in experiment [2] is 7173. The results for the inhibition constant Ki in experiment [3] and in experiment [1] were 11 nM and 9.9 nM, respectively. Besides, the Ratio Ki with Jurkat [4] was determined as 0.9. Also, the half-inhibitory concentration (IC50) in experiment [5] was found to be 78900 nM.

`CN(CCCN1c2ccccc2Oc2ccccc21)Cc1ccccc1`: in experiment [2], the “Selectivity Index” value is on record as less than 350. The Ki in experiment [3] is greater than 200 nM; in experiment [1] it was 180 nM. In addition, the Ratio Ki with Jurkat [4] is less than 1. In experiment [5], this compound yielded a 50% inhibitory concentration (IC50) of 71900 nM.

Regarding `CN(CCCN1CCc2c([nH]c3ccccc23)C1c1ccccc1)Cc1ccccc1` (stereo unspecified), the “Selectivity Index” value in experiment [2] amounted to 2163. Moreover, the Ki in experiment [3] stood at 4.3 nM; in experiment [1], 100 nM. Also, the Ratio Ki in the experiment with Jurkat [4] turned out to be 23. This compound gave an IC50 in experiment [5] of 9300 nM.

In the case of `CN(CCCn1c(=O)oc2cc3c(cc21)C(c1ccccc1)CC3=O)Cc1ccccc1` (stereo unspecified), the “Selectivity Index” value in experiment [2] is reported as greater than 1389. The Ki in experiment [3] turned out to be 72 nM; in experiment [1], 180 nM. For the same compound, in the experiment on Jurkat [4], the Ratio Ki turned out to be 2.5. In experiment [5], this compound had an IC50 greater than 100000 nM.
